pEC50, pKd: −log10 of the molar value.
Assays:
[1] = species on record: Cavia porcellus; assay: In vitro muscarinic activity was measured on isolated guinea pig ileum; format: functional
In short: (§1)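 Guinea pig ileum segments in Tyrode solution pH 7.4, 37 °C, with 0.3 mM hexamethonium. Isotonic contractions at 1 g tension. Cumulative concentration–response curves, concentration raised stepwise by a factor of 2.15. Means ± SE over tissues.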

[2] = species on record: Cavia porcellus; assay: In vitro muscarinic activity was measured on isolated guinea pig urinary bladder; format: functional
In short: (§2)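 Guinea pig urinary bladder strips in Tyrode solution pH 7.4, 37 °C, containing 0.3 mM hexamethonium. Isotonic recording at 1 g tension. Cumulative concentration–response curves, concentration raised stepwise by a factor of 3.16.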

[3] = species on record: Cavia porcellus; assay: Relative efficacy of compound was determined in guinea pig iluem; format: functional
[4] = species on record: Cavia porcellus; assay: Relative efficacy of compound was determined in guinea pig urinary bladder; format: functional
[5] = species on record: Cavia porcellus; assay: Dissociation constant of the drug-receptor complex was measured in guinea pig urinary bladder; format: functional
[6] = system: Mus musculus; assay: Sialalogic activity was measured in mice after intravenous administration; format: functional
In short: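 Male Swiss-Webster mice (24–30 g). Drugs in 0.9% NaCl given iv in the tail. Salivation was scored by blotting the mouth onto absorbent tissue during the first 10 min. ED50 by the up-and-down method, six or more animals per determination.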

[7] = (§3) Acute toxicity was measured in mice; format: organism-based; details: mouse, in vivo
In short: (§4)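 Male Swiss-Webster mice, 24-30 g. Drug dissolved in 0.9% NaCl, given iv in the tail. LD50 estimated by the up-and-down method, using six or more animals per determination. Mortality counted at 1 h.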

[8] = target: Muscarinic acetylcholine receptor; assay: Binding affinity to Muscarinic acetylcholine receptor in rat cerebral cortex; format: tissue-based
[9] = target: T1, Muscarinic acetylcholine receptor (Rattus norvegicus) (UniProt P08482+P08483+P08485+P08911+P10980); assay: Percentage of high affinity sites was determined in rat cerebral cortex; format: tissue-based
[10] = target: T1, Muscarinic acetylcholine receptor (Rattus norvegicus); assay: Low affinity dissociation constant to Muscarinic acetylcholine receptor in rat cerebral cortex; format: tissue-based
[11] = target: T1, Muscarinic acetylcholine receptor (Rattus norvegicus); assay: High affinity dissociation constant to Muscarinic acetylcholine receptor in rat cerebral cortex; format: tissue-based
[12] = Equipotent molar ratio measured on frog rectus abdominis; format: functional, Rectus abdominis muscle
In short: (§5)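 Frog rectus abdominis in aerated Clark-Ringer solution pH 7.4 at 22 °C. Noncumulative concentration–response curves, 5 min exposure per concentration. Isotonic contractions recorded.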

[13] = species on record: Cavia porcellus; assay: Dissociation constant of the drug-receptor complex was measured in guinea pig ileum; format: functional
[14] = In vitro nicotinic activity was measured on frog rectus abdominis; format: functional, tissue-based, Rectus abdominis muscle; in short: as §5
[15] = The equipotent molar ratio (EPMR) relative to oxotremorine on isolated guinea pig; format: functional; details: in the assay text read “relative to carbachol” for “relative to oxotremorine”; in short: as §1
[16] = The equipotent molar ratio (EPMR) relative to oxotremorine on isolated guinea urinary bladder; format: functional; details: in the assay text read “relative to carbachol” for “relative to oxotremorine”; in short: as §2
[17] = species on record: Cavia porcellus; assay: Relative efficacy of compound was determined was determined in guinea pig bladder; format: functional
[18] = Equipotent molar ratio (EPMR) was measured on frog rectus abdominis; format: functional, Rectus abdominis muscle; in short: as §5
[19] = Ratio of equipotent molar ratio (EPMR) of frog rectus to EPMR of guinea pig ileum; format: functional
[20] = as §3; details: mouse, in vivo; in short: as §4

| SMILES | pEC50 [1] | pEC50 [2] | Efficacy [3] | Efficacy [4] | pKd [5] | ED50 [6] [µmol/kg] | LD50 [7] [µmol/kg] | IC50 [8] [µM] | Binding [9] [%] | KL [10] [µM] | KH [11] [µM] | Ratio [12] | pKd [13] | pEC50 [14] | Ratio [15] | Ratio [16] | Efficacy [17] | Ratio [18] | Ratio [19] | LD50 [20] [µmol/kg] |
| --- | --- | --- | --- | --- | --- | --- | --- | --- | --- | --- | --- | --- | --- | --- | --- | --- | --- | --- | --- | --- |
| C[N+](C)(C)CC#CCN1CCCC1=O.[I-] [OXOTREMORINE METHIODIDE] | 7.64 | 6.43 | 0.95 | 0.88 | 5.37 | 0.058 | 1 | 1.2 | 31.3 | 5.4 | 0.019 | 2.1 | 5.54 | – | – | – | – | – | – | – |
| O=C1CCC(=O)N1CC#CC[S+]1CCCC1.[Cl-] | 5.10 | – | 0.0061 | – | 4.88 | – | 3.5 | 3.3 | – | – | – | 18 | 5.12 | 4.18 | 81 | – | – | – | – | – |
| O=C1CCCN1CC#CC[S+]1CCCC1.[Cl-] | 6.60 | 5.92 | 0.054 | 0.057 | 5.96 | 0.35 | 2.2 | 0.31 | 37 | 0.99 | 0.069 | 1.4 | 5.89 | 5.30 | 2.1 | 2.3 | – | – | – | – |
| C[S+](C)CC#CCN1C(=O)CCC1=O.[Cl-] | 6.39 | 5.77 | 0.11 | 0.15 | 5.23 | 0.48 | 70 | 5.4 | 27.4 | 12.7 | 0.19 | 692 | 5.16 | 2.59 | 4.1 | 3.7 | – | – | – | – |
| C[S+](C)CC#CCN1CCCC1=O.[Cl-] | 7.54 | 6.70 | 0.41 | – | 5.89 | 0.024 | 2.8 | 0.8 | 28.4 | 2.2 | 0.011 | – | 5.82 | 4.54 | 0.24 | 0.32 | 0.48 | 8.1 | 33.8 | – |
| C[N+](C)(C)CCOC(N)=O.[Cl-] [CARBACHOL] | – | – | 1 | 1 | – | 0.083 | – | – | – | – | – | – | – | 5.42 | – | – | – | – | – | 1.7 |

Source: ChEMBL document CHEMBL1123945, “Dimethylsulfonium and thiolanium analogues of the muscarinic agent oxotremorine” (J Med Chem, 1988)
